Like-named read-outs stand apart in the source and are kept apart here.
Tests used:
[1] = both acetate and freebase forms, cited from earlier work
[2] = format: in vivo, human (healthy adult participants); conditions: for AUC(0-inf) / AUC(0-t) / Cmax / half-life / Tmax: human, plasma, po; for Tmax: median (range)
[3] = Safety and tolerability; format: in vivo, human (healthy adult participants)
Summary of the method: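 Healthy adults received single 100-mg oral doses of 4×25-mg tablets, either fasted, after a high-fat meal, or after five evening doses of rabeprazole 20 mg. Safety was monitored by physical examination, laboratory tests, ECG, concomitant medication review, and AE frequency and severity. The safety population comprised all participants receiving ≥1 dose of study medication.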

[4] = cited from earlier work
[5] = 100-mg oral solution (test) versus 100-mg tablets (reference)
[6] = 100-mg tablets + high-fat meal (test) versus 100-mg tablets (reference)
[7] = 100-mg tablets + rabeprazole 20-mg (test) versus 100-mg tablets (reference)
[8] = Treatment A: 100-mg tablets, fasted, n = 24
[9] = Treatment B: 100-mg tablets + high-fat meal, n = 23
[10] = Treatment C: 100-mg tablets + rabeprazole 20 mg, n = 23
[11] = Treatment D: 100-mg oral solution, n = 24

For `C[C@H]1Oc2cc(cnc2N)-c2c(nn(C)c2C#N)CN(C)C(=O)c2ccc(F)cc21` [Lorlatinib, (10R)‐7‐amino‐12‐fluoro‐2,10,16‐trimethyl‐15‐oxo‐10,15,16,17‐tetrahydro‐2H‐8,4‐(metheno)pyrazolo[4,3‐h][2,5,11]‐benzoxadiazacyclotetradecine‐3‐carbonitrile], the Aqueous solubility ([1]; pH 7.7) is given as 100 µg/mL, the Aqueous solubility ([1]; pH <2) is given as > 10000 µg/mL and the “Ratio (Test/Reference) of Adjusted Means, AUCinf” value (“Ratio (Test/Reference) … AUCinf” below) [2, 5] is given as 107.9%. For the same compound, the “Ratio (Test/Reference) of Adjusted Means, AUClast” value (“Ratio (Test/Reference) … AUClast” for short) [2, 5] was 107.8%, the “Ratio (Test/Reference) of Adjusted Means, Cmax” value (shortened to “Ratio (Test/Reference) … Cmax”) [2, 5] was 129.7% and the “Ratio (Test/Reference) … AUCinf” value [2, 6] was 104.7%. The “Ratio (Test/Reference) … AUClast” value [2, 6] was 104.6%, the “Ratio (Test/Reference) … Cmax” value [2, 6] was 90.9% and the “Ratio (Test/Reference) … AUCinf” value [2, 7] was 100.9%. For the same compound, the “Ratio (Test/Reference) … AUClast” value [2, 7] was 99.7%, the “Ratio (Test/Reference) … Cmax” value [2, 7] was 70.7% and the “Adjusted geometric mean Cmax” value ([2]; 100-mg tablets, fasted (reference), mixed-effects model) was 533.1 ng/mL. For the same compound, the “Arithmetic mean CL/F” value ([2]; Treatment A: single oral 100-mg dose, tablets, fasted, n = 24, mean ± SD) was 11.8 ± 2.5 L/h, the “Geometric mean CL/F” value ([2]; Treatment A: single oral 100-mg dose, tablets, fasted, n = 24, value (geometric %CV)) was 11.5 (24) L/h and the “Arithmetic mean CL/F” value ([2]; Treatment B: single oral 100-mg dose, tablets + high-fat meal, n = 23, mean ± SD) was 11.7 ± 2.8 L/h. The “Geometric mean CL/F” value ([2]; Treatment B: single oral 100-mg dose, tablets + high-fat meal, n = 23, value (geometric %CV)) was 11.4 (24) L/h, the “Arithmetic mean CL/F” value ([2]; Treatment C: single oral 100-mg dose, tablets + rabeprazole 20 mg, fasted, n = 23, mean ± SD) was 11.9 ± 2.5 L/h and the “Geometric mean CL/F” value ([2]; Treatment C: single oral 100-mg dose, tablets + rabeprazole 20 mg, fasted, n = 23, value (geometric %CV)) was 11.6 (24) L/h. For the same compound, the “Arithmetic mean CL/F” value ([2]; Treatment D: single oral 100-mg dose, oral solution, fasted, n = 24, mean ± SD) was 11.0 ± 2.4 L/h, the “Geometric mean CL/F” value ([2]; Treatment D: single oral 100-mg dose, oral solution, fasted, n = 24, value (geometric %CV)) was 10.7 (24) L/h and the AUC(0-inf) ([2]; 100 mg, Arithmetic mean AUCinf, Treatment A: single oral 100-mg dose, tablets, fasted, n = 24, mean ± SD) was 8960 ± 2380 ng·h/mL. The AUC(0-inf) ([2]; 100 mg, Arithmetic mean AUCinf, Treatment B: single oral 100-mg dose, tablets + high-fat meal, n = 23, mean ± SD) was 9030 ± 2280 ng·h/mL, the AUC(0-inf) ([2]; 100 mg, Arithmetic mean AUCinf, Treatment D: single oral 100-mg dose, oral solution, fasted, n = 24, mean ± SD) was 9620 ± 2440 ng·h/mL and the AUC(0-t) ([2]; 100 mg, Arithmetic mean AUClast, Treatment A: single oral 100-mg dose, tablets, fasted, n = 24, mean ± SD) was 8380 ± 1990 ng·h/mL. The AUC(0-t) ([2]; 100 mg, Arithmetic mean AUClast, Treatment B: single oral 100-mg dose, tablets + high-fat meal, n = 23, mean ± SD) was 8460 ± 1940 ng·h/mL, the AUC(0-t) ([2]; 100 mg, Arithmetic mean AUClast, Treatment D: single oral 100-mg dose, oral solution, fasted, n = 24, mean ± SD) was 8990 ± 2040 ng·h/mL and the Cmax ([2]; 100 mg, Arithmetic mean Cmax, Treatment A: single oral 100-mg dose, tablets, fasted, n = 24, mean ± SD) was 559 ± 115 ng/mL. For the same compound, the Cmax ([2]; 100 mg, Arithmetic mean Cmax, Treatment D: single oral 100-mg dose, oral solution, fasted, n = 24, mean ± SD) was 722 ± 185 ng/mL, the half-life ([2]; 100 mg, Arithmetic mean t1/2, Treatment A: single oral 100-mg dose, tablets, fasted, n = 24, mean ± SD) was 24.2 ± 5.2 h and the half-life ([2]; 100 mg, Arithmetic mean t1/2, Treatment B: single oral 100-mg dose, tablets + high-fat meal, n = 23, mean ± SD) was 23.7 ± 6 h. The half-life ([2]; 100 mg, Arithmetic mean t1/2, Treatment D: single oral 100-mg dose, oral solution, fasted, n = 24, mean ± SD) was 24.1 ± 5.4 h, the AUC(0-inf) ([2]; 100 mg, Geometric mean AUCinf, Treatment A: single oral 100-mg dose, tablets, fasted, n = 24, value (geometric %CV)) was 8710 ng·h/mL and the AUC(0-inf) ([2]; 100 mg, Geometric mean AUCinf, Treatment B: single oral 100-mg dose, tablets + high-fat meal, n = 23, value (geometric %CV)) was 8780 ng·h/mL. For the same compound, the AUC(0-inf) ([2]; 100 mg, Geometric mean AUCinf, Treatment D: single oral 100-mg dose, oral solution, fasted, n = 24, value (geometric %CV)) was 9360 ng·h/mL, the AUC(0-t) ([2]; 100 mg, Geometric mean AUClast, Treatment B: single oral 100-mg dose, tablets + high-fat meal, n = 23, value (geometric %CV)) was 8260 ng·h/mL and the AUC(0-t) ([2]; 100 mg, Geometric mean AUClast, Treatment D: single oral 100-mg dose, oral solution, fasted, n = 24, value (geometric %CV)) was 8790 ng·h/mL. The Cmax ([2]; 100 mg, Geometric mean Cmax, Treatment A: single oral 100-mg dose, tablets, fasted, n = 24, value (geometric %CV)) was 548 ng/mL, the Cmax ([2]; 100 mg, Geometric mean Cmax, Treatment B: single oral 100-mg dose, tablets + high-fat meal, n = 23, value (geometric %CV)) was 489 ng/mL and the Cmax ([2]; 100 mg, Geometric mean Cmax, Treatment D: single oral 100-mg dose, oral solution, fasted, n = 24, value (geometric %CV)) was 705 ng/mL. The Tmax ([2]; 100 mg, Treatment B: single oral 100-mg dose, tablets + high-fat meal, n = 23) was 2 h, the Tmax ([2]; 100 mg, Treatment D: single oral 100-mg dose, oral solution, fasted, n = 24) was 1 h and the AUC(0-inf) ([2]; Arithmetic mean AUCinf, Treatment C: single oral 100-mg dose, tablets + rabeprazole 20 mg, fasted, n = 23, mean ± SD) was 8880 ± 2430 ng·h/mL. The AUC(0-t) ([2]; Arithmetic mean AUClast, Treatment C: single oral 100-mg dose, tablets + rabeprazole 20 mg, fasted, n = 23, mean ± SD) was 8190 ± 1930 ng·h/mL, the Cmax ([2]; Arithmetic mean Cmax, Treatment C: single oral 100-mg dose, tablets + rabeprazole 20 mg, fasted, n = 23, mean ± SD) was 398 ± 114 ng/mL and the AUC(0-inf) ([2]; Geometric mean AUCinf, Treatment C: single oral 100-mg dose, tablets + rabeprazole 20 mg, fasted, n = 23, value (geometric %CV)) was 8630 ng·h/mL. It also gave an AUC(0-t) ([2]; Geometric mean AUClast, Treatment C: single oral 100-mg dose, tablets + rabeprazole 20 mg, fasted, n = 23, value (geometric %CV)) of 8010 ng·h/mL, a Cmax ([2]; Geometric mean Cmax, Treatment C: single oral 100-mg dose, tablets + rabeprazole 20 mg, fasted, n = 23, value (geometric %CV)) of 383 ng/mL and a Tmax ([2]; Treatment C: single oral 100-mg dose, tablets + rabeprazole 20 mg, fasted, n = 23) of 2 h. For the same compound, the “Higher Cmax with the oral solution than with the tablet formulation” value ([2]; single 100-mg oral dose, fasted) was ~30%, the “Participants with any serious treatment-related AE” value [3, 8] was 0 n (%) and the “Participants with any treatment-emergent AE” value [3, 8] was 19 (79) n (%). The “Participants with any treatment-related AE” value [3, 8] was 19 (79) n (%), the “Treatment-related AE: Acne” value [3, 8] was 4 (17) n (%) and the “Treatment-related AE: Diarrhea” value [3, 8] was 3 (13) n (%). The “Treatment-related AE: First-degree AV block” value [3, 8] was 5 (21) n (%), the “Treatment-related AE: Headache” value [3, 8] was 7 (29) n (%) and the “Participants with any serious treatment-related AE” value [3, 9] was 0 n (%). For the same compound, the “Participants with any treatment-emergent AE” value [3, 9] was 15 (65) n (%), the “Participants with any treatment-related AE” value [3, 9] was 15 (65) n (%) and the “Treatment-related AE: Acne” value [3, 9] was 2 (9) n (%). The “Treatment-related AE: Diarrhea” value [3, 9] was 1 (4) n (%), the “Treatment-related AE: First-degree AV block” value [3, 9] was 2 (9) n (%) and the “Treatment-related AE: Headache” value [3, 9] was 4 (17) n (%). For the same compound, the “Participants with any serious treatment-related AE” value [3, 10] was 0 n (%), the “Participants with any treatment-emergent AE” value [3, 10] was 19 (83) n (%) and the “Participants with any treatment-related AE” value [3, 10] was 19 (83) n (%). The “Treatment-related AE: Acne” value [3, 10] was 2 (9) n (%), the “Treatment-related AE: Diarrhea” value [3, 10] was 2 (9) n (%) and the “Treatment-related AE: First-degree AV block” value [3, 10] was 4 (17) n (%). The “Treatment-related AE: Headache” value [3, 10] was 7 (30) n (%), the “Participants with any serious treatment-related AE” value [3, 11] was 0 n (%) and the “Participants with any treatment-emergent AE” value [3, 11] was 16 (67) n (%). For the same compound, the “Participants with any treatment-related AE” value [3, 11] was 16 (67) n (%), the “Treatment-related AE: Acne” value [3, 11] was 4 (17) n (%) and the “Treatment-related AE: Diarrhea” value [3, 11] was 2 (8) n (%). For the same compound, the “Treatment-related AE: First-degree AV block” value [3, 11] was 3 (13) n (%), the “Treatment-related AE: Headache” value [3, 11] was 6 (25) n (%) and the “Deaths during the study” value ([3]; all treatment periods) was “no deaths”. The “Participants with serious or severe treatment-related AEs” value ([3]; all treatment periods) was “No participants”, the “AEs mild in severity (of all AEs)” value ([3]; all treatment periods, remainder moderate) was 119 of 135 and the “Geometric mean maximum plasma concentration (Cmax)” value ([4]; 100 mg/100 μCi [14C]lorlatinib) was “about 600 ng/mL”. The Renal clearance ([4]; 100 mg/100 μCi [14C]lorlatinib) was 1.6 mL/min, the “Urinary excretion of unchanged lorlatinib” value ([4]; 100 mg/100 μCi [14C]lorlatinib) was ~0.7% and the “Mean terminal plasma elimination half-life (t1/2)” value ([4]; human ADME studies) was “about 20 hours”.

Source: PMC9292600 (Clinical Pharmacology in Drug Development, 2021)
